Assay results as given in ChEMBL document CHEMBL1275252, “First survey of metallo-beta-lactamases in clinical isolates of Pseudomonas aeruginosa in a German university hospital” (2010).
≈ marks a conversion by molar mass, not a printed value.

Key:
Format in all cases: functional
[1] = tested on: Pseudomonas aeruginosa; experiment: Antimicrobial activity against Pseudomonas aeruginosa isolate PA399 expressing VIM-2 beta-lactamase
[2] = tested on: Pseudomonas aeruginosa; experiment: Antimicrobial activity against Pseudomonas aeruginosa isolate PA462 expressing VIM-2 beta-lactamase
[3] = tested on: Pseudomonas aeruginosa; experiment: Antimicrobial activity against Pseudomonas aeruginosa isolate PA465 expressing VIM-2 beta-lactamase
[4] = tested on: Pseudomonas aeruginosa; experiment: Antimicrobial activity against Pseudomonas aeruginosa isolate PA469 expressing VIM-2 beta-lactamase
[5] = tested on: Pseudomonas aeruginosa; experiment: Antimicrobial activity against Pseudomonas aeruginosa isolate PA475 expressing VIM-2 beta-lactamase
[6] = tested on: Pseudomonas aeruginosa; experiment: Antimicrobial activity against Pseudomonas aeruginosa isolate PA477 expressing VIM-2 beta-lactamase
[7] = tested on: Pseudomonas aeruginosa; experiment: Antimicrobial activity against Pseudomonas aeruginosa isolate PA481 expressing VIM-2 beta-lactamase
[8] = tested on: Pseudomonas aeruginosa; experiment: Antimicrobial activity against Pseudomonas aeruginosa isolate PA500 expressing VIM-1 beta-lactamase
[9] = tested on: Pseudomonas aeruginosa; experiment: Antimicrobial activity against Pseudomonas aeruginosa isolate PA510 expressing VIM-2 beta-lactamase
[10] = tested on: Pseudomonas aeruginosa; experiment: Antimicrobial activity against metallo-beta-lactamase-negative Pseudomonas aeruginosa isolate PA459
Summary of the method: (§1)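 MBL-negative clinical P. aeruginosa isolates with reduced imipenem susceptibility, collected at the study hospital, some from cystic fibrosis patients. Species identity was confirmed by automated Gram-negative identification card. MIC was read in μg/ml.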

[11] = tested on: Pseudomonas aeruginosa; experiment: Antimicrobial activity against metallo-beta-lactamase-negative Pseudomonas aeruginosa isolate PA460
[12] = tested on: Pseudomonas aeruginosa; experiment: Antimicrobial activity against metallo-beta-lactamase-negative Pseudomonas aeruginosa isolate PA479
[13] = tested on: Pseudomonas aeruginosa; experiment: Antimicrobial activity against metallo-beta-lactamase-negative Pseudomonas aeruginosa isolate PA483
[14] = tested on: Pseudomonas aeruginosa; experiment: Antimicrobial activity against metallo-beta-lactamase-negative Pseudomonas aeruginosa isolate PA494
[15] = tested on: Pseudomonas aeruginosa; experiment: Antimicrobial activity against metallo-beta-lactamase-negative Pseudomonas aeruginosa isolate PA507; summary of the method: as §1
[16] = tested on: Pseudomonas aeruginosa; experiment: Antimicrobial activity against metallo-beta-lactamase-negative Pseudomonas aeruginosa isolate PA509

NCC[C@H](O)C(=O)N[C@@H]1C[C@H](N)[C@@H](O[C@H]2O[C@H](CN)[C@@H](O)[C@H](O)[C@H]2O)[C@H](O)[C@H]1O[C@H]1O[C@H](CO)[C@@H](O)[C@H](N)[C@H]1O [AMIKACIN]
MIC [1]: 8 µg/mL (≈ 13.7 µM) | MIC [2]: 4 µg/mL (≈ 6.83 µM) | MIC [3]: 8 µg/mL (≈ 13.7 µM) | MIC [4]: 8 µg/mL (≈ 13.7 µM) | MIC [5]: 4 µg/mL (≈ 6.83 µM) | MIC [6]: 8 µg/mL (≈ 13.7 µM) | MIC [7]: 8 µg/mL (≈ 13.7 µM) | MIC [8]: ≤ 2 µg/mL | MIC [9]: 4 µg/mL (≈ 6.83 µM) | MIC [10]: 2 µg/mL (≈ 3.42 µM) | MIC [11]: 4 µg/mL (≈ 6.83 µM) | MIC [12]: 8 µg/mL (≈ 13.7 µM) | MIC [13]: 2 µg/mL (≈ 3.42 µM) | MIC [14]: 8 µg/mL (≈ 13.7 µM) | MIC [15]: 16 µg/mL (≈ 27.3 µM) | MIC [16]: 64 µg/mL (≈ 109 µM)

C[C@H]1[C@H](NC(=O)/C(=N\OC(C)(C)C(=O)O)c2csc(N)n2)C(=O)N1S(=O)(=O)O [AZTREONAM]
MIC [1]: 16 µg/mL (≈ 36.7 µM) | MIC [2]: 16 µg/mL (≈ 36.7 µM) | MIC [3]: 16 µg/mL (≈ 36.7 µM) | MIC [4]: 16 µg/mL (≈ 36.7 µM) | MIC [5]: 16 µg/mL (≈ 36.7 µM) | MIC [6]: 16 µg/mL (≈ 36.7 µM) | MIC [7]: 16 µg/mL (≈ 36.7 µM) | MIC [8]: 4 µg/mL (≈ 9.19 µM) | MIC [9]: ≥ 64 µg/mL | MIC [10]: 16 µg/mL (≈ 36.7 µM) | MIC [11]: 16 µg/mL (≈ 36.7 µM) | MIC [12]: 32 µg/mL (≈ 73.5 µM) | MIC [13]: 64 µg/mL (≈ 147 µM) | MIC [14]: 16 µg/mL (≈ 36.7 µM) | MIC [15]: 16 µg/mL (≈ 36.7 µM) | MIC [16]: 8 µg/mL (≈ 18.4 µM)

GENTAMICIN
MIC [1]: > 16 µg/mL | MIC [2]: > 16 µg/mL | MIC [3]: > 16 µg/mL | MIC [4]: > 16 µg/mL | MIC [5]: > 16 µg/mL | MIC [6]: > 16 µg/mL | MIC [7]: > 16 µg/mL | MIC [8]: > 16 µg/mL | MIC [9]: > 16 µg/mL | MIC [10]: 1 µg/mL | MIC [11]: > 16 µg/mL | MIC [12]: > 16 µg/mL | MIC [13]: 1 µg/mL | MIC [14]: 8 µg/mL | MIC [15]: > 16 µg/mL | MIC [16]: > 16 µg/mL
